Results: ChEMBL document CHEMBL1143111, “Synthesis and antimicrobial activity of novel C-linked imidazole glycoconjugates” (Bioorg Med Chem Lett, 2008)
In brackets after ≈: the same amount, converted by molar mass. Activity calls are given as the source filed them. No cut-off for these calls is given here.

Assays:
Saccharomyces cerevisiae = assay: Antifungal activity against Saccharomyces cerevisiae by agar cup diffusion method; type: functional, organism-based
Rhizopus arrhizus = assay: Antifungal activity against Rhizopus oryzae by agar cup diffusion method; type: functional, organism-based
Aspergillus niger = assay: Antifungal activity against Aspergillus niger by agar cup diffusion method; type: functional, organism-based
[1] = test system: Staphylococcus epidermidis; assay: Antibacterial activity against Staphylococcus epidermidis by broth dilution method; type: functional
In short: (§1)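 Compounds and reference drugs were dissolved as stocks in 50% DMSO–water, then serially diluted twofold with culture medium, with bacterial inoculum added […], and the MIC was determined. Only compounds that gave a growth-inhibition zone in a prior agar cup diffusion screen went on to this broth dilution test.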

Escherichia coli = assay: Antibacterial activity against Escherichia coli by broth dilution method; type: functional; in short: as §1
Pseudomonas aeruginosa = assay: Antibacterial activity against Pseudomonas aeruginosa by broth dilution method; type: functional; in short: as §1
Klebsiella pneumoniae = assay: Antibacterial activity against Klebsiella pneumoniae by broth dilution method; type: functional; in short: as §1
Staphylococcus aureus = assay: Antibacterial activity against Staphylococcus aureus by broth dilution method; type: functional; in short: as §1
Candida albicans = assay: Antifungal activity against Candida albicans by agar cup diffusion method; type: functional, organism-based
Bacillus subtilis = assay: Antibacterial activity against Bacillus subtilis by broth dilution method; type: functional; in short: as §1
[2] = Inhibition of bovine N-acetyl-beta-D-glucosaminidase; parameters: species or system Bos taurus

Row | SMILES | Activity (Saccharomyces cerevisiae) | Activity (Rhizopus arrhizus) | Activity (Aspergillus niger) | MIC [1] | MIC (Escherichia coli) | MIC (Pseudomonas aeruginosa) | MIC (Klebsiella pneumoniae) | MIC (Staphylococcus aureus) | Activity (Candida albicans) | MIC (Bacillus subtilis) | Ki [2]
1 | CC1(C)O[C@H]2O[C@H](c3nc(-c4ccccc4)c(-c4ccccc4)n3Cc3ccccc3)[C@H](O)[C@H]2O1 | inactive | inactive | inactive | 150 µg/mL (≈ 320 µM) | 150 µg/mL (≈ 320 µM) | 37.5 µg/mL (≈ 80 µM) | 75 µg/mL (≈ 160 µM) | 150 µg/mL (≈ 320 µM) | inactive | 150 µg/mL (≈ 320 µM) | 
2 | CC1(C)OC[C@H](c2nc(-c3ccccc3)c(-c3ccccc3)n2-c2ccc(F)cc2)O1 | inactive | inactive | inactive | 75 µg/mL (≈ 181 µM) | 37.5 µg/mL (≈ 90.5 µM) | 37.5 µg/mL (≈ 90.5 µM) | 75 µg/mL (≈ 181 µM) | 75 µg/mL (≈ 181 µM) | inactive | 75 µg/mL (≈ 181 µM) | 
3 | Cc1cccc(-n2c(C3OC(C)(C)O[C@H]3[C@@H](O)[C@H]3COC(C)(C)O3)nc(-c3ccccc3)c2-c2ccccc2)c1 (some centres not stated) | inactive | inactive | inactive | 75 µg/mL (≈ 139 µM) | 75 µg/mL (≈ 139 µM) | 37.5 µg/mL (≈ 69.4 µM) | 150 µg/mL (≈ 277 µM) | 150 µg/mL (≈ 277 µM) | inactive | 150 µg/mL (≈ 277 µM) | 
4 | Cc1ccc(-n2c([C@H]3COC(C)(C)O3)nc(-c3ccccc3)c2-c2ccccc2)cc1 | inactive | inactive | inactive | 75 µg/mL (≈ 183 µM) | 75 µg/mL (≈ 183 µM) | 150 µg/mL (≈ 365 µM) | 75 µg/mL (≈ 183 µM) | 150 µg/mL (≈ 365 µM) | inactive | 150 µg/mL (≈ 365 µM) | 
5 | CC1(C)OC(c2nc(-c3ccccc3)c(-c3ccccc3)n2-c2ccc(F)cc2)[C@H]([C@@H](O)[C@H]2COC(C)(C)O2)O1 (some centres not stated) | inactive | inactive | inactive | 150 µg/mL (≈ 275 µM) | 75 µg/mL (≈ 138 µM) | 75 µg/mL (≈ 138 µM) | 75 µg/mL (≈ 138 µM) | 150 µg/mL (≈ 275 µM) | inactive | 150 µg/mL (≈ 275 µM) | 
6 | CC(=O)N[C@H]1c2nc(CC(=O)O)cn2[C@H](CO)[C@H](O)[C@@H]1O [NAGSTATIN] |  |  |  |  |  |  |  |  |  |  | 4 nM
7 | CN[C@@H]1[C@H](O[C@H]2[C@H](O[C@H]3[C@H](O)[C@@H](O)[C@H](N=C(N)N)[C@@H](O)[C@@H]3N=C(N)N)O[C@@H](C)[C@]2(O)C=O)O[C@@H](CO)[C@H](O)[C@H]1O (stereo in doubt) [STREPTOMYCIN] |  |  |  | 1.56 µg/mL (≈ 2.69 µM) | 2.35 µg/mL (≈ 4.04 µM) | 3.12 µg/mL (≈ 5.37 µM) | 3.12 µg/mL (≈ 5.37 µM) | 1.56 µg/mL (≈ 2.69 µM) |  | 6.25 µg/mL (≈ 10.7 µM) | 
8 | Cc1ccc(-n2c(C3OC(C)(C)O[C@H]3[C@@H](O)[C@H]3COC(C)(C)O3)nc(-c3ccccc3)c2-c2ccccc2)cc1 (some centres not stated) | inactive | inactive | inactive | 150 µg/mL (≈ 277 µM) | 75 µg/mL (≈ 139 µM) | 75 µg/mL (≈ 139 µM) | 75 µg/mL (≈ 139 µM) | 75 µg/mL (≈ 139 µM) | inactive | 75 µg/mL (≈ 139 µM) | 
9 | Cc1ccc(-n2c([C@H]3O[C@@H]4OC(C)(C)O[C@@H]4[C@H]4OC(C)(C)O[C@H]43)nc(-c3ccccc3)c2-c2ccccc2)cc1 | inactive | inactive | inactive | 75 µg/mL (≈ 139 µM) | 75 µg/mL (≈ 139 µM) | 75 µg/mL (≈ 139 µM) | 75 µg/mL (≈ 139 µM) | 37.5 µg/mL (≈ 69.6 µM) | inactive | 37.5 µg/mL (≈ 69.6 µM) | 
10 | CC1(C)OC(c2nc(-c3ccccc3)c(-c3ccccc3)n2Cc2ccccc2)[C@H]([C@@H](O)[C@H]2COC(C)(C)O2)O1 (some centres not stated) | inactive | inactive | inactive | 150 µg/mL (≈ 277 µM) | 75 µg/mL (≈ 139 µM) | 37.5 µg/mL (≈ 69.4 µM) | 75 µg/mL (≈ 139 µM) | 75 µg/mL (≈ 139 µM) | inactive | 75 µg/mL (≈ 139 µM) | 
11 | OC[C@@H](O)[C@@H](O)[C@@H](O)[C@H](O)c1nc(-c2ccccc2)c(-c2ccccc2)n1Cc1ccccc1 | inactive | inactive | inactive | 75 µg/mL (≈ 163 µM) | 75 µg/mL (≈ 163 µM) | 75 µg/mL (≈ 163 µM) | 75 µg/mL (≈ 163 µM) | 75 µg/mL (≈ 163 µM) | inactive | 75 µg/mL (≈ 163 µM) | 
